{
  "source": "paper PMC6247064",
  "about": "(Cancer Science, 2018)",
  "tested_on": "Japanese patients with advanced solid tumors",
  "test": "Phase 1 study: safety, tolerability, DLT and treatment-emergent adverse events",
  "type": "in vivo, human",
  "summary_of_the_method": "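Open-label single-arm dose levels of 80 or 105 mg/m2 IV were given on day 1 of 14-day cycles, with at most 6 patients per level. Adverse events were graded by CTCAE v4.03. DLTs were related events in cycle 1 meeting predefined hematologic or nonhematologic criteria. Tolerability required a cycle 1 DLT rate <33%. Primary G-CSF prophylaxis was barred during DLT evaluation; G-CSF was allowed for treatment-emergent neutropenia and as secondary prophylaxis.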",
  "data": [
    {"smiles": "COc1cccc(OCCCN)c1-c1cc(Nc2cnc(C#N)cn2)n[nH]1", "note": "[Prexasertib]", "values": [
      {"measurement": "TEAE related to study treatment: Febrile neutropenia", "setting": "80 mg/m^2 N = 6, Grade 4", "value": "1 (16.7) n (%)"},
      {"measurement": "TEAE related to study treatment: Headache", "setting": "80 mg/m^2 N = 6, Grade 4", "value": "0 n (%)"},
      {"measurement": "TEAE related to study treatment: Hypocalcemia", "setting": "80 mg/m^2 N = 6, Grade 4", "value": "0 n (%)"},
      {"measurement": "TEAE related to study treatment: Leukopenia", "setting": "80 mg/m^2 N = 6, Grade 4", "value": "3 (50.0) n (%)"},
      {"measurement": "TEAE related to study treatment: Lung infection", "setting": "80 mg/m^2 N = 6, Grade 4", "value": "0 n (%)"},
      {"measurement": "TEAE related to study treatment: Lymphocytopenia", "setting": "80 mg/m^2 N = 6, Grade 4", "value": "0 n (%)"},
      {"measurement": "TEAE related to study treatment: Nausea", "setting": "80 mg/m^2 N = 6, Grade 4", "value": "0 n (%)"},
      {"measurement": "TEAE related to study treatment: Neutropenia", "setting": "80 mg/m^2 N = 6, Grade 4", "value": "3 (50.0) n (%)"},
      {"measurement": "TEAE related to study treatment: Pyrexia", "setting": "80 mg/m^2 N = 6, Grade 4", "value": "0 n (%)"},
      {"measurement": "TEAE related to study treatment: Rash", "setting": "80 mg/m^2 N = 6, Grade 4", "value": "0 n (%)"},
      {"measurement": "TEAE related to study treatment: Rash maculopapular", "setting": "80 mg/m^2 N = 6, Grade 4", "value": "0 n (%)"},
      {"measurement": "TEAE related to study treatment: SVE (supraventricular extrasystoles)", "setting": "80 mg/m^2 N = 6, Grade 4", "value": "0 n (%)"},
      {"measurement": "TEAE related to study treatment: Stomatitis", "setting": "80 mg/m^2 N = 6, Grade 4", "value": "0 n (%)"},
      {"measurement": "TEAE related to study treatment: Thrombocytopenia", "setting": "80 mg/m^2 N = 6, Grade 4", "value": "1 (16.7) n (%)"},
      {"measurement": "Patients with at least 1 AE that led to a dose adjustment", "setting": "80 mg/m^2 group", "value": 5, "unit": "patients"},
      {"measurement": "Patients with at least 1 AE that led to a dose delay", "setting": "80 mg/m^2 group", "value": 3, "unit": "patients"},
      {"measurement": "Patients with at least 1 AE that led to dose reduction", "setting": "80 mg/m^2 group (80 to 60 mg/m^2)", "value": 4, "unit": "patients"},
      {"measurement": "TEAE related to study treatment: Anemia", "setting": "105 mg/m^2 N = 6, Any grade", "value": "0 n (%)"},
      {"measurement": "TEAE related to study treatment: Any", "setting": "105 mg/m^2 N = 6, Any grade", "value": "6 (100) n (%)"},
      {"measurement": "TEAE related to study treatment: Atrial fibrillation", "setting": "105 mg/m^2 N = 6, Any grade", "value": "0 n (%)"},
      {"measurement": "TEAE related to study treatment: Constipation", "setting": "105 mg/m^2 N = 6, Any grade", "value": "1 (16.7) n (%)"},
      {"measurement": "TEAE related to study treatment: ECG QT prolonged", "setting": "105 mg/m^2 N = 6, Any grade", "value": "0 n (%)"},
      {"measurement": "TEAE related to study treatment: Fatigue", "setting": "105 mg/m^2 N = 6, Any grade", "value": "1 (16.7) n (%)"},
      {"measurement": "TEAE related to study treatment: Febrile neutropenia", "setting": "105 mg/m^2 N = 6, Any grade", "value": "1 (16.7) n (%)"},
      {"measurement": "TEAE related to study treatment: Headache", "setting": "105 mg/m^2 N = 6, Any grade", "value": "1 (16.7) n (%)"},
      {"measurement": "TEAE related to study treatment: Hypocalcemia", "setting": "105 mg/m^2 N = 6, Any grade", "value": "1 (16.7) n (%)"},
      {"measurement": "TEAE related to study treatment: Leukopenia", "setting": "105 mg/m^2 N = 6, Any grade", "value": "6 (100) n (%)"},
      {"measurement": "TEAE related to study treatment: Lung infection", "setting": "105 mg/m^2 N = 6, Any grade", "value": "0 n (%)"},
      {"measurement": "TEAE related to study treatment: Lymphocytopenia", "setting": "105 mg/m^2 N = 6, Any grade", "value": "0 n (%)"},
      {"measurement": "TEAE related to study treatment: Nausea", "setting": "105 mg/m^2 N = 6, Any grade", "value": "0 n (%)"},
      {"measurement": "TEAE related to study treatment: Neutropenia", "setting": "105 mg/m^2 N = 6, Any grade", "value": "6 (100) n (%)"},
      {"measurement": "TEAE related to study treatment: Pyrexia", "setting": "105 mg/m^2 N = 6, Any grade", "value": "1 (16.7) n (%)"},
      {"measurement": "TEAE related to study treatment: Rash", "setting": "105 mg/m^2 N = 6, Any grade", "value": "0 n (%)"},
      {"measurement": "TEAE related to study treatment: Rash maculopapular", "setting": "105 mg/m^2 N = 6, Any grade", "value": "1 (16.7) n (%)"},
      {"measurement": "TEAE related to study treatment: SVE (supraventricular extrasystoles)", "setting": "105 mg/m^2 N = 6, Any grade", "value": "0 n (%)"},
      {"measurement": "TEAE related to study treatment: Stomatitis", "setting": "105 mg/m^2 N = 6, Any grade", "value": "0 n (%)"},
      {"measurement": "TEAE related to study treatment: Thrombocytopenia", "setting": "105 mg/m^2 N = 6, Any grade", "value": "4 (66.7) n (%)"},
      {"measurement": "TEAE related to study treatment: Anemia", "setting": "105 mg/m^2 N = 6, Grade 3", "value": "0 n (%)"},
      {"measurement": "TEAE related to study treatment: Any", "setting": "105 mg/m^2 N = 6, Grade 3", "value": "3 (50.0) n (%)"},
      {"measurement": "TEAE related to study treatment: Atrial fibrillation", "setting": "105 mg/m^2 N = 6, Grade 3", "value": "0 n (%)"},
      {"measurement": "TEAE related to study treatment: Constipation", "setting": "105 mg/m^2 N = 6, Grade 3", "value": "0 n (%)"},
      {"measurement": "TEAE related to study treatment: ECG QT prolonged", "setting": "105 mg/m^2 N = 6, Grade 3", "value": "0 n (%)"},
      {"measurement": "TEAE related to study treatment: Fatigue", "setting": "105 mg/m^2 N = 6, Grade 3", "value": "0 n (%)"},
      {"measurement": "TEAE related to study treatment: Febrile neutropenia", "setting": "105 mg/m^2 N = 6, Grade 3", "value": "1 (16.7) n (%)"},
      {"measurement": "TEAE related to study treatment: Headache", "setting": "105 mg/m^2 N = 6, Grade 3", "value": "0 n (%)"},
      {"measurement": "TEAE related to study treatment: Hypocalcemia", "setting": "105 mg/m^2 N = 6, Grade 3", "value": "0 n (%)"},
      {"measurement": "TEAE related to study treatment: Leukopenia", "setting": "105 mg/m^2 N = 6, Grade 3", "value": "4 (66.7) n (%)"},
      {"measurement": "TEAE related to study treatment: Lung infection", "setting": "105 mg/m^2 N = 6, Grade 3", "value": "0 n (%)"},
      {"measurement": "TEAE related to study treatment: Lymphocytopenia", "setting": "105 mg/m^2 N = 6, Grade 3", "value": "0 n (%)"},
      {"measurement": "TEAE related to study treatment: Nausea", "setting": "105 mg/m^2 N = 6, Grade 3", "value": "0 n (%)"},
      {"measurement": "TEAE related to study treatment: Neutropenia", "setting": "105 mg/m^2 N = 6, Grade 3", "value": "3 (50.0) n (%)"},
      {"measurement": "TEAE related to study treatment: Pyrexia", "setting": "105 mg/m^2 N = 6, Grade 3", "value": "0 n (%)"},
      {"measurement": "TEAE related to study treatment: Rash", "setting": "105 mg/m^2 N = 6, Grade 3", "value": "0 n (%)"},
      {"measurement": "TEAE related to study treatment: Rash maculopapular", "setting": "105 mg/m^2 N = 6, Grade 3", "value": "0 n (%)"},
      {"measurement": "TEAE related to study treatment: SVE (supraventricular extrasystoles)", "setting": "105 mg/m^2 N = 6, Grade 3", "value": "0 n (%)"},
      {"measurement": "TEAE related to study treatment: Stomatitis", "setting": "105 mg/m^2 N = 6, Grade 3", "value": "0 n (%)"},
      {"measurement": "TEAE related to study treatment: Thrombocytopenia", "setting": "105 mg/m^2 N = 6, Grade 3", "value": "1 (16.7) n (%)"},
      {"measurement": "TEAE related to study treatment: Anemia", "setting": "105 mg/m^2 N = 6, Grade 3 + 4", "value": "0 n (%)"},
      {"measurement": "TEAE related to study treatment: Any", "setting": "105 mg/m^2 N = 6, Grade 3 + 4", "value": "6 (100) n (%)"},
      {"measurement": "TEAE related to study treatment: Atrial fibrillation", "setting": "105 mg/m^2 N = 6, Grade 3 + 4", "value": "0 n (%)"},
      {"measurement": "TEAE related to study treatment: Constipation", "setting": "105 mg/m^2 N = 6, Grade 3 + 4", "value": "0 n (%)"},
      {"measurement": "TEAE related to study treatment: ECG QT prolonged", "setting": "105 mg/m^2 N = 6, Grade 3 + 4", "value": "0 n (%)"},
      {"measurement": "TEAE related to study treatment: Fatigue", "setting": "105 mg/m^2 N = 6, Grade 3 + 4", "value": "0 n (%)"},
      {"measurement": "TEAE related to study treatment: Febrile neutropenia", "setting": "105 mg/m^2 N = 6, Grade 3 + 4", "value": "1 (16.7) n (%)"},
      {"measurement": "TEAE related to study treatment: Headache", "setting": "105 mg/m^2 N = 6, Grade 3 + 4", "value": "0 n (%)"},
      {"measurement": "TEAE related to study treatment: Hypocalcemia", "setting": "105 mg/m^2 N = 6, Grade 3 + 4", "value": "0 n (%)"},
      {"measurement": "TEAE related to study treatment: Leukopenia", "setting": "105 mg/m^2 N = 6, Grade 3 + 4", "value": "5 (83.3) n (%)"}
    ]}
  ]
}
